≈ marks a conversion by molar mass, not a printed value.
Experiments:
Assay type in all cases: functional
[1] = test system: Candida parapsilosis; assay: Antimicrobial activity against Candida parapsilosis 22019 after 24 hrs by serial dilution method; conditions: Lodderomyces parapsilosis, 22019, 24 h
In short: (§1)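 Broth serial dilution MIC in 96-well plates following NCCLS/CLSI methods. Compounds were dissolved in DMSO and serially diluted in growth medium, with incubation at 35 °C. […] C. parapsilosis 22019 served as the quality-control strain in each assay.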

[2] = test system: Nakaseomyces glabratus; assay: Antimicrobial activity against Candida glabrata 537 after 24 hrs by serial dilution method; conditions: Nakaseomyces glabratus, 537, 24 h; in short: as §1
[3] = test system: Candida albicans; assay: Antimicrobial activity against Candida albicans SC5314 after 24 hrs by serial dilution method; conditions: SC5314, 24 h; in short: as §1
[4] = test system: Cryptococcus neoformans; assay: Antimicrobial activity against Cryptococcus neoformans 32609 after 72 hrs by serial dilution method; conditions: Cryptococcus neoformans, 32609, 72 h; in short: as §1
[5] = test system: Aspergillus fumigatus; assay: Antimicrobial activity against Aspergillus fumigatus 7544 after 48 hrs by serial dilution method; conditions: Aspergillus fumigatus, 7544, 48 h; in short: as §1
[6] = test system: Candida albicans; assay: Antimicrobial activity against Candida albicans Y0109 after 24 hrs by serial dilution method; conditions: Y0109, 24 h; in short: as §1

| SMILES | MIC [1] | MIC [2] | MIC [3] | MIC [4] | MIC [5] | MIC [6] |
| --- | --- | --- | --- | --- | --- | --- |
| C[C@@H](N1CCc2nc(-c3ccsc3)sc2C1)[C@](O)(Cn1cncn1)c1ccc(F)cc1F | 0.25 µg/mL (≈ 0.528 µM) | 0.25 µg/mL (≈ 0.528 µM) | 0.25 µg/mL (≈ 0.528 µM) | 0.25 µg/mL (≈ 0.528 µM) | 8 µg/mL (≈ 16.9 µM) | 0.25 µg/mL (≈ 0.528 µM) |
| C[C@@H](N1CCc2nc(-c3cccc(F)c3)sc2C1)[C@](O)(Cn1cncn1)c1ccc(F)cc1F | 2 µg/mL (≈ 4.12 µM) | 8 µg/mL (≈ 16.5 µM) | 2 µg/mL (≈ 4.12 µM) | 2 µg/mL (≈ 4.12 µM) | 32 µg/mL (≈ 65.9 µM) | 2 µg/mL (≈ 4.12 µM) |
| Cc1cccc(-c2nc3c(s2)CN([C@H](C)[C@](O)(Cn2cncn2)c2ccc(F)cc2F)CC3)c1 | 1 µg/mL (≈ 2.08 µM) | 4 µg/mL (≈ 8.31 µM) | 2 µg/mL (≈ 4.15 µM) | 4 µg/mL (≈ 8.31 µM) | 32 µg/mL (≈ 66.4 µM) | 2 µg/mL (≈ 4.15 µM) |
| C[C@@H](N1CCc2nc(-c3cccc(Br)c3)sc2C1)[C@](O)(Cn1cncn1)c1ccc(F)cc1F | 2 µg/mL (≈ 3.66 µM) | 8 µg/mL (≈ 14.6 µM) | 2 µg/mL (≈ 3.66 µM) | 4 µg/mL (≈ 7.32 µM) | 32 µg/mL (≈ 58.6 µM) | 2 µg/mL (≈ 3.66 µM) |
| COc1cccc(-c2nc3c(s2)CN([C@H](C)[C@](O)(Cn2cncn2)c2ccc(F)cc2F)CC3)c1 | 1 µg/mL (≈ 2.01 µM) | 1 µg/mL (≈ 2.01 µM) | 1 µg/mL (≈ 2.01 µM) | 2 µg/mL (≈ 4.02 µM) | 16 µg/mL (≈ 32.2 µM) | 1 µg/mL (≈ 2.01 µM) |
| C[C@@H](N1CCc2nc(-c3ccc(C#N)cc3)sc2C1)[C@](O)(Cn1cncn1)c1ccc(F)cc1F | 0.125 µg/mL (≈ 0.254 µM) | 0.5 µg/mL (≈ 1.02 µM) | 0.0625 µg/mL (≈ 0.127 µM) | 0.125 µg/mL (≈ 0.254 µM) | 16 µg/mL (≈ 32.5 µM) | 0.125 µg/mL (≈ 0.254 µM) |
| C[C@@H](N1CCc2nc(-c3cccc(C#N)c3)sc2C1)[C@](O)(Cn1cncn1)c1ccc(F)cc1F | 2 µg/mL (≈ 4.06 µM) | 2 µg/mL (≈ 4.06 µM) | 0.125 µg/mL (≈ 0.254 µM) | 1 µg/mL (≈ 2.03 µM) | 16 µg/mL (≈ 32.5 µM) | 0.125 µg/mL (≈ 0.254 µM) |
| C[C@@H](N1CCc2nc(-c3cccs3)sc2C1)[C@](O)(Cn1cncn1)c1ccc(F)cc1F | 1 µg/mL (≈ 2.11 µM) | 0.5 µg/mL (≈ 1.06 µM) | 0.25 µg/mL (≈ 0.528 µM) | 0.5 µg/mL (≈ 1.06 µM) | 8 µg/mL (≈ 16.9 µM) | 0.25 µg/mL (≈ 0.528 µM) |
| C[C@@H](N1CCc2nc(-c3ccco3)sc2C1)[C@](O)(Cn1cncn1)c1ccc(F)cc1F | 1 µg/mL (≈ 2.19 µM) | 0.5 µg/mL (≈ 1.09 µM) | 0.25 µg/mL (≈ 0.546 µM) | 0.5 µg/mL (≈ 1.09 µM) | 8 µg/mL (≈ 17.5 µM) | 1 µg/mL (≈ 2.19 µM) |
| C[C@@H](N1CCc2nc(-c3ccncc3)sc2C1)[C@](O)(Cn1cncn1)c1ccc(F)cc1F | 0.125 µg/mL (≈ 0.267 µM) | 0.125 µg/mL (≈ 0.267 µM) | 0.0312 µg/mL (≈ 0.0667 µM) | 0.125 µg/mL (≈ 0.267 µM) | 4 µg/mL (≈ 8.54 µM) | 0.0312 µg/mL (≈ 0.0667 µM) |
| C[C@@H](N1CCc2nc(-c3cncc(F)c3)sc2C1)[C@](O)(Cn1cncn1)c1ccc(F)cc1F | 0.25 µg/mL (≈ 0.514 µM) | 0.125 µg/mL (≈ 0.257 µM) | 0.125 µg/mL (≈ 0.257 µM) | 0.125 µg/mL (≈ 0.257 µM) | 8 µg/mL (≈ 16.4 µM) | 0.125 µg/mL (≈ 0.257 µM) |
| C[C@@H](N1CCc2nc(-c3cncc(C#N)c3)sc2C1)[C@](O)(Cn1cncn1)c1ccc(F)cc1F | 0.25 µg/mL (≈ 0.507 µM) | 0.5 µg/mL (≈ 1.01 µM) | 0.125 µg/mL (≈ 0.253 µM) | 0.25 µg/mL (≈ 0.507 µM) | 8 µg/mL (≈ 16.2 µM) | 0.25 µg/mL (≈ 0.507 µM) |
| C[C@@H](N1CCc2nc(-c3ccc(C#N)nc3)sc2C1)[C@](O)(Cn1cncn1)c1ccc(F)cc1F | 0.25 µg/mL (≈ 0.507 µM) | 0.5 µg/mL (≈ 1.01 µM) | 0.0625 µg/mL (≈ 0.127 µM) | 0.25 µg/mL (≈ 0.507 µM) | 8 µg/mL (≈ 16.2 µM) | 0.0625 µg/mL (≈ 0.127 µM) |
| C[C@@H](N1CCc2nc(-c3ccc(F)nc3)sc2C1)[C@](O)(Cn1cncn1)c1ccc(F)cc1F | 0.25 µg/mL (≈ 0.514 µM) | 0.125 µg/mL (≈ 0.257 µM) | 0.0625 µg/mL (≈ 0.128 µM) | 0.125 µg/mL (≈ 0.257 µM) | 8 µg/mL (≈ 16.4 µM) | 0.125 µg/mL (≈ 0.257 µM) |
| COc1ccc(-c2nc3c(s2)CN([C@H](C)[C@](O)(Cn2cncn2)c2ccc(F)cc2F)CC3)cn1 | 0.5 µg/mL (≈ 1 µM) | 0.5 µg/mL (≈ 1 µM) | 0.25 µg/mL (≈ 0.501 µM) | 0.25 µg/mL (≈ 0.501 µM) | 16 µg/mL (≈ 32.1 µM) | 0.25 µg/mL (≈ 0.501 µM) |
| Cc1ncc(-c2nc3c(s2)CN([C@H](C)[C@](O)(Cn2cncn2)c2ccc(F)cc2F)CC3)cn1 | 0.25 µg/mL (≈ 0.517 µM) | 0.25 µg/mL (≈ 0.517 µM) | 0.0625 µg/mL (≈ 0.129 µM) | 0.25 µg/mL (≈ 0.517 µM) | 16 µg/mL (≈ 33.1 µM) | 0.0625 µg/mL (≈ 0.129 µM) |
| COc1ncc(-c2nc3c(s2)CN([C@H](C)[C@](O)(Cn2cncn2)c2ccc(F)cc2F)CC3)cn1 | 0.25 µg/mL (≈ 0.5 µM) | 0.25 µg/mL (≈ 0.5 µM) | 0.0625 µg/mL (≈ 0.125 µM) | 0.5 µg/mL (≈ 1 µM) | 8 µg/mL (≈ 16 µM) | 0.125 µg/mL (≈ 0.25 µM) |
| C[C@@H](N1CCc2sc(Br)cc2C1)[C@](O)(Cn1cncn1)c1ccc(F)cc1F | 8 µg/mL (≈ 17 µM) | 4 µg/mL (≈ 8.52 µM) | 2 µg/mL (≈ 4.26 µM) | 2 µg/mL (≈ 4.26 µM) | 64 µg/mL (≈ 136 µM) | 4 µg/mL (≈ 8.52 µM) |
| C[C@@H](N1CCc2sc(-c3ccccc3)cc2C1)[C@](O)(Cn1cncn1)c1ccc(F)cc1F | 8 µg/mL (≈ 17.1 µM) | 4 µg/mL (≈ 8.57 µM) | 1 µg/mL (≈ 2.14 µM) | 2 µg/mL (≈ 4.29 µM) | 32 µg/mL (≈ 68.6 µM) | 8 µg/mL (≈ 17.1 µM) |
| C[C@@H](N1CCc2sc(-c3ccc(F)cc3)cc2C1)[C@](O)(Cn1cncn1)c1ccc(F)cc1F | 8 µg/mL (≈ 16.5 µM) | 4 µg/mL (≈ 8.26 µM) | 2 µg/mL (≈ 4.13 µM) | 2 µg/mL (≈ 4.13 µM) | 64 µg/mL (≈ 132 µM) | 2 µg/mL (≈ 4.13 µM) |
| C[C@@H](N1CCc2sc(-c3ccc(C(F)(F)F)cc3)cc2C1)[C@](O)(Cn1cncn1)c1ccc(F)cc1F | 16 µg/mL (≈ 29.9 µM) | 16 µg/mL (≈ 29.9 µM) | 4 µg/mL (≈ 7.48 µM) | 8 µg/mL (≈ 15 µM) | 32 µg/mL (≈ 59.9 µM) | 8 µg/mL (≈ 15 µM) |
| C[C@@H](N1CCc2sc(-c3ccc(Cl)cc3)cc2C1)[C@](O)(Cn1cncn1)c1ccc(F)cc1F | 16 µg/mL (≈ 31.9 µM) | 16 µg/mL (≈ 31.9 µM) | 4 µg/mL (≈ 7.98 µM) | 8 µg/mL (≈ 16 µM) | 32 µg/mL (≈ 63.9 µM) | 8 µg/mL (≈ 16 µM) |
| Cc1ccc(-c2cc3c(s2)CCN([C@H](C)[C@](O)(Cn2cncn2)c2ccc(F)cc2F)C3)cc1 | 4 µg/mL (≈ 8.32 µM) | 4 µg/mL (≈ 8.32 µM) | 1 µg/mL (≈ 2.08 µM) | 4 µg/mL (≈ 8.32 µM) | 8 µg/mL (≈ 16.6 µM) | 2 µg/mL (≈ 4.16 µM) |
| C[C@@H](N1CCc2sc(-c3ccc(C#N)cc3)cc2C1)[C@](O)(Cn1cncn1)c1ccc(F)cc1F | 8 µg/mL (≈ 16.3 µM) | 8 µg/mL (≈ 16.3 µM) | 2 µg/mL (≈ 4.07 µM) | 4 µg/mL (≈ 8.14 µM) | 64 µg/mL (≈ 130 µM) | 8 µg/mL (≈ 16.3 µM) |
| Cc1cccc(-c2cc3c(s2)CCN([C@H](C)[C@](O)(Cn2cncn2)c2ccc(F)cc2F)C3)c1 | 2 µg/mL (≈ 4.16 µM) | 4 µg/mL (≈ 8.32 µM) | 1 µg/mL (≈ 2.08 µM) | 4 µg/mL (≈ 8.32 µM) | 16 µg/mL (≈ 33.3 µM) | 2 µg/mL (≈ 4.16 µM) |
| C[C@@H](N1CCc2sc(-c3cccc(F)c3)cc2C1)[C@](O)(Cn1cncn1)c1ccc(F)cc1F | 4 µg/mL (≈ 8.26 µM) | 1 µg/mL (≈ 2.06 µM) | 1 µg/mL (≈ 2.06 µM) | 1 µg/mL (≈ 2.06 µM) | 8 µg/mL (≈ 16.5 µM) | 2 µg/mL (≈ 4.13 µM) |
| C[C@@H](N1CCc2sc(-c3cccc(C#N)c3)cc2C1)[C@](O)(Cn1cncn1)c1ccc(F)cc1F | 4 µg/mL (≈ 8.14 µM) | 8 µg/mL (≈ 16.3 µM) | 2 µg/mL (≈ 4.07 µM) | 2 µg/mL (≈ 4.07 µM) | 64 µg/mL (≈ 130 µM) | 4 µg/mL (≈ 8.14 µM) |
| C[C@@H](N1CCc2sc(-c3cccc(Cl)c3)cc2C1)[C@](O)(Cn1cncn1)c1ccc(F)cc1F | 4 µg/mL (≈ 7.98 µM) | 8 µg/mL (≈ 16 µM) | 2 µg/mL (≈ 3.99 µM) | 4 µg/mL (≈ 7.98 µM) | > 64 µg/mL | 2 µg/mL (≈ 3.99 µM) |
| C[C@@H](N1CCc2sc(-c3cccc(C(F)(F)F)c3)cc2C1)[C@](O)(Cn1cncn1)c1ccc(F)cc1F | 2 µg/mL (≈ 3.74 µM) | 1 µg/mL (≈ 1.87 µM) | 1 µg/mL (≈ 1.87 µM) | 0.5 µg/mL (≈ 0.935 µM) | 32 µg/mL (≈ 59.9 µM) | 0.5 µg/mL (≈ 0.935 µM) |
| C[C@@H](N1CCc2sc(-c3cncnc3)cc2C1)[C@](O)(Cn1cncn1)c1ccc(F)cc1F | 4 µg/mL (≈ 8.54 µM) | 8 µg/mL (≈ 17.1 µM) | 2 µg/mL (≈ 4.27 µM) | 4 µg/mL (≈ 8.54 µM) | > 32 µg/mL | 4 µg/mL (≈ 8.54 µM) |
